Results from ChEMBL document CHEMBL2062483, “Design of Bcl-2 and Bcl-xL inhibitors with subnanomolar binding affinities based upon a new scaffold” (J Med Chem, 2012).
Calls of active or inactive are those of the source. The rule behind the calls is not given here.

What was measured:
[1] = Growth inhibition of human NCI-H146 cells after 4 days by WST8 assay; type: functional, cell-based; settings: NCI-H146, 96 h
[2] = biological target: Apoptosis regulator Bcl-2 (Homo sapiens, UniProt P10415); assay: Binding affinity to N-terminus 6X His-tagged human Bcl2 expressed in Escherichia coli BL21 (DE3) cells after 2 hrs by fluorescence polarization assay
How it was run: (§1)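 Competitive FP binding: serially diluted inhibitor in DMSO added to preincubated protein/fluorescent probe complex, 2 h at room temperature with gentle shaking. Final protein/probe: Bcl-2 1.5 nM/1 nM; Bcl-xL 10 nM/2 nM; Mcl-1 20 nM/2 nM. IC50 from nonlinear regression; Ki calculated from IC50, probe Kd and protein/probe concentrations.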

[3] = biological target: Induced myeloid leukemia cell differentiation protein Mcl-1 (Homo sapiens, UniProt Q07820); assay: Binding affinity to N-terminus 8X His-tagged human Mcl1 expressed in Escherichia coli BL21 (DE3) cells after 2 hrs by fluorescence polarization assay; how it was run: as §1
NCI-H1417 = assay: Growth inhibition of human NCI-H1417 cells after 4 days by WST8 assay; type: functional, cell-based; settings: NCI-H1417, 96 h
Bcl-2-like protein 1 = Bcl-2-like protein 1 (Homo sapiens, UniProt Q07817); assay: Binding affinity to N-terminus 8X His-tagged human Bcl-xL expressed in Escherichia coli BL21 (DE3) cells after 2 hrs by fluorescence polarization assay; how it was run: as §1
NCI-H146 [4] = assay: Cytotoxicity against human NCI-H146 cells assessed as cell death after 24 hrs by trypan blue assay; type: functional, cell-based
How it was run: (§2)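 H146 cells exposed to compound for 24 h, then harvested and stained with trypan blue. Cells staining blue or looking morphologically unhealthy were scored dead; at least 100 cells counted per sample.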

NCI-H146 [5] = assay: Induction of apoptosis in human NCI-H146 cells assessed as PARP cleavage at 100 nM after 24 hrs by Western blot analysis; type: functional, cell-based
How it was run: (§3)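 H146 cells treated 24 h, lysed on ice 20 min in RIPA buffer (1% NP40, 0.5% Na-deoxycholate, 0.1% SDS in PBS) with 1 μmol/L PMSF and protease inhibitors. Lysates cleared, protein quantified, run on 4–20% SDS-PAGE, blotted to PVDF, blocked in 5% milk. Rabbit anti-PARP and anti-caspase-3, GAPDH loading control; HRP secondary with chemiluminescent detection.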

NCI-H146 [6] = assay: Induction of apoptosis in human NCI-H146 cells assessed as caspase 3 cleavage at 100 nM after 24 hrs by Western blot analysis; type: functional, cell-based; how it was run: as §3
NCI-H146 [7] = assay: Cytotoxicity against human NCI-H146 cells assessed as cell death at 30 to 100 nM after 24 hrs by trypan blue assay; type: functional, cell-based; how it was run: as §2
[8] = Cytotoxicity against human NCI-H146 cells assessed as cell death at 300 nM after 24 hrs by trypan blue assay; type: functional
How it was run: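 H146 human small cell lung cancer line, grown in RPMI-1640 with 10% FBS, exposed to compound for 24 h. Cells then harvested and stained with trypan blue. Blue-stained or morphologically unhealthy cells counted as dead, with at least 100 cells scored per sample.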

Sequence of Induced myeloid leukemia cell differentiation protein Mcl-1 (Q07820 whole entry): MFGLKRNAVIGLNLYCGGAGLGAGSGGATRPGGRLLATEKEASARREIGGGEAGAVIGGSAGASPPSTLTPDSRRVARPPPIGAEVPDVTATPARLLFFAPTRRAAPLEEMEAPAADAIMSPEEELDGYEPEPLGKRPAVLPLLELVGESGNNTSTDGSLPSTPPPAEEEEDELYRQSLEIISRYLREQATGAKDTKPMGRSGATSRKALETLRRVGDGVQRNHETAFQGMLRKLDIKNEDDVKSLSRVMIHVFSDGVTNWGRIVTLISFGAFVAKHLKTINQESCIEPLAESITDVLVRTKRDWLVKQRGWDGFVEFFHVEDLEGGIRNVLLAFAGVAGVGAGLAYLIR
Sequence of Apoptosis regulator Bcl-2 (P10415 whole entry): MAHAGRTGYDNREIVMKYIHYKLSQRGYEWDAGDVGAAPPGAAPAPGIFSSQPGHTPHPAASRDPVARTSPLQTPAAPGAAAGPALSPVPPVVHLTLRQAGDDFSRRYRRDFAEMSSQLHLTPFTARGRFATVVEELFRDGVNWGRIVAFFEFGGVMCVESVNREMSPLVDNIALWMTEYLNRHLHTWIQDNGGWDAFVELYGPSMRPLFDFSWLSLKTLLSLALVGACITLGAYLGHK
Sequence of Bcl-2-like protein 1 (Q07817 whole entry): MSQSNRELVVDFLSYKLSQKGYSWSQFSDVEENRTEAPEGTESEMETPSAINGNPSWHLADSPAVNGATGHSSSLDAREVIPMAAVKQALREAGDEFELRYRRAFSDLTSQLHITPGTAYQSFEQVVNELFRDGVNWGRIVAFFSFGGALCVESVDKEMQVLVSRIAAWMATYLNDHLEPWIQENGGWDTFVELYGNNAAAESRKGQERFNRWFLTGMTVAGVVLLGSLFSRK

Row | SMILES | IC50 [1] | IC50 [2] | Ki [2] | IC50 [3] | IC50 (NCI-H1417) | IC50 (Bcl-2-like protein 1) | Ki (Bcl-2-like protein 1) | Activity (NCI-H146 [4]) | Activity (NCI-H146 [5]) | Activity (NCI-H146 [6]) | Activity (NCI-H146 [7]) | Activity [8]
1 | CN(C)CC[C@H](CSc1ccccc1)Nc1ccc(S(=O)(=O)Nc2ccc(C#Cc3cccc(-c4c(-c5ccc(Cl)cc5)cn(CC[C@H](O)CO)c4C(=O)NCCCN4CCN(C)CC4)c3)cc2)cc1[N+](=O)[O-] | > 10 µM | 0.0066 µM | 0.0015 µM | > 10 µM | > 10 µM | 0.0126 µM | 0.0017 µM | – | – | – | – | –
2 | CN(C)CC[C@H](CSc1ccccc1)Nc1ccc(S(=O)(=O)NC(=O)c2ccc(N3CCN(Cc4ccccc4-c4ccc(Cl)cc4)CC3)cc2)cc1[N+](=O)[O-] [ABT 737] | 0.097 µM | – | – | – | 0.13 µM | – | – | – | – | – | – | –
3 | CN(C)CC[C@H](CSc1ccccc1)Nc1ccc(S(=O)(=O)Nc2ccc(N3CCN(c4cccc(-c5c(-c6ccc(Cl)cc6)cn(C)c5C(=O)O)c4)CC3)cc2)cc1[N+](=O)[O-] | 0.34 µM | 0.0017 µM | < 0.0006 µM | > 2 µM | 0.552 µM | 0.0036 µM | < 0.001 µM | Dose-dependent effect | Active | Active | – | –
4 | CCc1c(-c2ccc(Cl)cc2)c(-c2cccc(N3CCN(c4ccc(NS(=O)(=O)c5ccc(N[C@H](CCN(C)C)CSc6ccccc6)c([N+](=O)[O-])c5)cc4)CC3)c2)c(C(=O)O)n1C | – | – | – | > 2 µM | – | 0.0075 µM | < 0.001 µM | Dose-dependent effect | Active | Active | Active | >70%
5 | CN1CCN(CCCNC(=O)c2c(-c3ccccc3)c(-c3ccc(Cl)cc3)cn2CC[C@H](O)CO)CC1 | > 10 µM | 213 µM | 78 µM | > 100 µM | > 10 µM | 453 µM | – | – | – | – | – | –
6 | CN(C)CC[C@H](CSc1ccccc1)Nc1ccc(S(=O)(=O)Nc2ccc(N3CCN(c4ccc(-c5c(-c6ccc(Cl)cc6)cn(CC[C@H](O)CO)c5C(=O)NCCCN5CCN(C)CC5)cc4)CC3)cc2)cc1[N+](=O)[O-] | 2.5 µM | 0.0339 µM | 0.0085 µM | > 10 µM | 3.3 µM | 0.0076 µM | < 0.001 µM | – | – | – | – | –
7 | CN(C)CC[C@H](CSc1ccccc1)Nc1ccc(S(=O)(=O)Nc2ccc(N3CCN(Cc4ccccc4-c4ccc(Cl)cc4)CC3)cc2)cc1[N+](=O)[O-] | > 10 µM | 0.0853 µM | 0.0218 µM | > 10 µM | > 10 µM | 0.0883 µM | 0.0247 µM | – | – | – | – | –
8 | CN(C)CC[C@H](CSc1ccccc1)Nc1ccc(S(=O)(=O)Nc2ccc(N3CCN(c4cccc(-c5c(-c6ccc(Cl)cc6)cn(C)c5C(=O)NCCCN5CCN(C)CC5)c4)CC3)cc2)cc1[N+](=O)[O-] | 0.43 µM | 0.0006 µM | < 0.0006 µM | > 10 µM | 0.65 µM | 0.0049 µM | < 0.001 µM | – | – | – | – | –
9 | CN(C)CC[C@H](CSc1ccccc1)Nc1ccc(S(=O)(=O)NC(=O)c2ccc(N3CCN(c4cccc(-c5c(-c6ccc(Cl)cc6)cn(CC[C@H](O)CO)c5C(=O)NCCCN5CCN(C)CC5)c4)CC3)cc2)cc1[N+](=O)[O-] | > 10 µM | 0.0087 µM | 0.002 µM | > 10 µM | > 10 µM | 0.0061 µM | < 0.001 µM | – | – | – | – | –
10 | CN(C)CC[C@H](CSc1ccccc1)Nc1ccc(S(=O)(=O)Nc2ccc(NCCNc3cccc(-c4c(-c5ccc(Cl)cc5)cn(CC[C@H](O)CO)c4C(=O)NCCCN4CCN(C)CC4)c3)cc2)cc1[N+](=O)[O-] | > 10 µM | 0.0606 µM | 0.0154 µM | > 10 µM | > 10 µM | 0.0441 µM | 0.0113 µM | – | – | – | – | –
11 | CN(C)CC[C@H](CSc1ccccc1)Nc1ccc(S(=O)(=O)NC(=O)c2ccc(C#Cc3cccc(-c4c(-c5ccc(Cl)cc5)cn(CC[C@H](O)CO)c4C(=O)NCCCN4CCN(C)CC4)c3)cc2)cc1[N+](=O)[O-] | > 10 µM | 0.0019 µM | – | > 10 µM | > 10 µM | 0.0057 µM | < 0.001 µM | – | – | – | – | –
12 | CN(C)CC[C@H](CSc1ccccc1)Nc1ccc(S(=O)(=O)Nc2ccc(N3CCNCC3)cc2)cc1[N+](=O)[O-] | > 10 µM | – | – | > 100 µM | > 10 µM | – | – | – | – | – | – | –
13 | CN(C)CC[C@H](CSc1ccccc1)Nc1ccc(S(=O)(=O)Nc2ccccc2)cc1[N+](=O)[O-] | > 10 µM | > 100 µM | – | > 100 µM | > 10 µM | 547 µM | 166 µM | – | – | – | – | –
14 | CCOC(=O)c1c(-c2cccc(N3CCN(c4ccc(NS(=O)(=O)c5ccc(N[C@H](CCN(C)C)CSc6ccccc6)c([N+](=O)[O-])c5)cc4)CC3)c2)c(-c2ccc(Cl)cc2)cn1C | 4.9 µM | 0.0458 µM | 0.0116 µM | > 2 µM | 7.3 µM | 0.0126 µM | 0.0017 µM | – | – | – | – | –
15 | CN(C)CC[C@H](CSc1ccccc1)Nc1ccc(S(=O)(=O)Nc2ccc(N3CCN(c4cccc(-c5cn(C)cc5-c5ccc(Cl)cc5)c4)CC3)cc2)cc1[N+](=O)[O-] | > 10 µM | 0.0826 µM | 0.0211 µM | > 2 µM | > 10 µM | 0.0344 µM | 0.0083 µM | – | – | – | – | –
16 | CN(C)CC[C@H](CSc1ccccc1)Nc1ccc(S(=O)(=O)Nc2ccc(-c3cn(-c4cccc(-c5c(-c6ccc(Cl)cc6)cn(CC[C@H](O)CO)c5C(=O)NCCCN5CCN(C)CC5)c4)nn3)cc2)cc1[N+](=O)[O-] | > 10 µM | 0.0014 µM | < 0.0006 µM | > 10 µM | > 10 µM | 0.0048 µM | < 0.001 µM | – | – | – | – | –
17 | CNC(=O)c1c(-c2cccc(N3CCN(c4ccc(NS(=O)(=O)c5ccc(N[C@H](CCN(C)C)CSc6ccccc6)c([N+](=O)[O-])c5)cc4)CC3)c2)c(-c2ccc(Cl)cc2)cn1C | 0.4 µM | 0.0053 µM | 0.0012 µM | > 2 µM | 0.65 µM | 0.0063 µM | < 0.001 µM | – | – | – | – | –
18 | CN(C)CC[C@H](CSc1ccccc1)Nc1ccc(S(N)(=O)=O)cc1[N+](=O)[O-] | > 10 µM | > 100 µM | – | > 100 µM | > 10 µM | 238 µM | 75 µM | – | – | – | – | –
19 | CN(C)CC[C@H](CSc1ccccc1)Nc1ccc(S(=O)(=O)Nc2ccc(N3CCN(c4cccc(-c5c(-c6ccc(Cl)cc6)cn(CC[C@H](O)CO)c5C(=O)NCCCN5CCN(C)CC5)c4)CC3)cc2)cc1[N+](=O)[O-] | 2 µM | 0.0013 µM | < 0.0006 µM | > 10 µM | 1.8 µM | 0.0062 µM | < 0.001 µM | – | – | – | – | –
